What was measured:
Conditions in all cases: stereoisomer not certain
[1] = target: T1, OR10G2 (Homo sapiens) (UniProt Q8NGC3)
T1 sequence (whole entry): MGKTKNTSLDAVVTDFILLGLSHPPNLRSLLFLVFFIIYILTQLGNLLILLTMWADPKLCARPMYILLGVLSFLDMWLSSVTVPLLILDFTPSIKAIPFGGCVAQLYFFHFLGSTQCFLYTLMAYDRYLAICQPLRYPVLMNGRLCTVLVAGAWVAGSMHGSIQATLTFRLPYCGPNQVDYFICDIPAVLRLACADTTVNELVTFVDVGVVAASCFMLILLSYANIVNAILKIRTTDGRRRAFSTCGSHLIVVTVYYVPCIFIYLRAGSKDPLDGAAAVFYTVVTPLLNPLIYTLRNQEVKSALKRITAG
Method in brief: (§1)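 Whether a receptor–molecule pair is responsive (active) rests on the original authors' judgment that its measured signal was statistically different from baseline. Pairs without that judgment are non-responsive (inactive). Sources used varied assay methods, commonly transient luciferase assays in mammalian cell lines.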

[2] = target: T2, OR10G3 (Homo sapiens) (UniProt Q8NGC4)
T2 sequence (whole entry): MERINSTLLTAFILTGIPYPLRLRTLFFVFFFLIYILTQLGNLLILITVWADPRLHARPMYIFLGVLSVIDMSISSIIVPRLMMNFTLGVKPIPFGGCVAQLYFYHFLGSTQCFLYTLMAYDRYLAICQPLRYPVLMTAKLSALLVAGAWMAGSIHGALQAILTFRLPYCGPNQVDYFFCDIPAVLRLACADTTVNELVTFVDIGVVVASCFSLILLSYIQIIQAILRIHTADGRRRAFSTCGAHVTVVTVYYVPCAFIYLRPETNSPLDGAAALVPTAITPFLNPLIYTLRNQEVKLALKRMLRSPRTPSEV
Method in brief: as §1

[3] = target: T3, OR10G4 (Homo sapiens) (UniProt Q8NGN3)
T3 sequence (whole entry): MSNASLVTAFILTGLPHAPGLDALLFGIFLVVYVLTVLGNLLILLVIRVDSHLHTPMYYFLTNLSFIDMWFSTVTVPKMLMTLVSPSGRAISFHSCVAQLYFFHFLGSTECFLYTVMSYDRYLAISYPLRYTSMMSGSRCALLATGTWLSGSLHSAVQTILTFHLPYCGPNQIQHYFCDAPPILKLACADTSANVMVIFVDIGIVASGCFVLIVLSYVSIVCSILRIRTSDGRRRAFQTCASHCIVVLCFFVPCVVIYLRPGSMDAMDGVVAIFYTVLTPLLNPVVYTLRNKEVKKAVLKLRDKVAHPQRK
Method in brief: as §1

[4] = target: T4, OR10G6 (Homo sapiens) (UniProt Q8NH81)
T4 sequence (whole entry): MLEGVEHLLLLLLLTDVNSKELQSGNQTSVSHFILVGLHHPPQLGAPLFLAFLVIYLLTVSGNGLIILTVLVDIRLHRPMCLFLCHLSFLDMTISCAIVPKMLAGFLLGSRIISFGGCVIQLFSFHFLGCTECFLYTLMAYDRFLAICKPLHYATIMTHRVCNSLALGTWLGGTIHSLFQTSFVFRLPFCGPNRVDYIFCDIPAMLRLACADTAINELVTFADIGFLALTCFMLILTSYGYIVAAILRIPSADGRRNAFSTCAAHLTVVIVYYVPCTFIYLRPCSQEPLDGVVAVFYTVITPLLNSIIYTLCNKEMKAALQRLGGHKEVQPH
Method in brief: as §1

[5] = target: T5, OR10G7 (Homo sapiens) (UniProt Q8NGN6)
T5 sequence (whole entry): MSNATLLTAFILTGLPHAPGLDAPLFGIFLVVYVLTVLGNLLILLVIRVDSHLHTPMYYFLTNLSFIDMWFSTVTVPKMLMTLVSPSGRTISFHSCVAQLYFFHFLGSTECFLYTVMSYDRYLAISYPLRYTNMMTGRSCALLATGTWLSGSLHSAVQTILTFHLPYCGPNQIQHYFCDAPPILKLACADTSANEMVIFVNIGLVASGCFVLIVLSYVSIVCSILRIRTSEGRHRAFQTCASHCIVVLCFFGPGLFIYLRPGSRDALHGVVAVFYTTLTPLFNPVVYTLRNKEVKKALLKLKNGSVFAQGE
Method in brief: as §1

[6] = target: T6, OR10G8 (Homo sapiens) (UniProt Q8NGN5)
T6 sequence (whole entry): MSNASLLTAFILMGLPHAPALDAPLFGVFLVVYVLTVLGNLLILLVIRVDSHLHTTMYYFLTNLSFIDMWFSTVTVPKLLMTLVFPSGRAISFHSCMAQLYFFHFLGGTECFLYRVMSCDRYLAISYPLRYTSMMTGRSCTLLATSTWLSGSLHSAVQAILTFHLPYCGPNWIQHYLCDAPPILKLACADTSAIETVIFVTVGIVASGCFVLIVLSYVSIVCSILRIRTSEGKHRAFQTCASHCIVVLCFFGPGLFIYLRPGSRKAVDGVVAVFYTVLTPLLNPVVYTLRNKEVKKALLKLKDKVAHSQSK
Method in brief: as §1

[7] = target: T7, OR10G9 (Homo sapiens) (UniProt Q8NGN4)
T7 sequence (whole entry): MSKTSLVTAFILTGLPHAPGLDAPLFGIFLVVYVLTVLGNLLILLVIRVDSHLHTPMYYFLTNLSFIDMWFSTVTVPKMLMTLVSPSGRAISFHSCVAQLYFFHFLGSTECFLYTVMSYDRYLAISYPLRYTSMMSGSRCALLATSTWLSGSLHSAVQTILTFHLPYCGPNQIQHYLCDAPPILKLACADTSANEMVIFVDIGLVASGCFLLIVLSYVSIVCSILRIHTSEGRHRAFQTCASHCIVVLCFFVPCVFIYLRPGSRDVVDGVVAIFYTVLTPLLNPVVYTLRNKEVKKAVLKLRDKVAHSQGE
Method in brief: as §1

[8] = target: T8, OR10H1 (Homo sapiens) (UniProt Q9Y4A9)
T8 sequence (whole entry): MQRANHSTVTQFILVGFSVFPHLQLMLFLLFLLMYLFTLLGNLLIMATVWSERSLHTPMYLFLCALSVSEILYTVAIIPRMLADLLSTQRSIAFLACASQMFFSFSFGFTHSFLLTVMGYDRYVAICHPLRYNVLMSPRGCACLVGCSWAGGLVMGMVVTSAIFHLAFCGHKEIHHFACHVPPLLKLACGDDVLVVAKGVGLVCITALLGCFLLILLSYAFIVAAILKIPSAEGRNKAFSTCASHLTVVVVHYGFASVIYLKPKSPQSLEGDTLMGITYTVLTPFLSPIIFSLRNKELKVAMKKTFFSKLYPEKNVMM
Method in brief: as §1

[9] = target: T9, OR10H2 (Homo sapiens) (UniProt O60403)
T9 sequence (whole entry): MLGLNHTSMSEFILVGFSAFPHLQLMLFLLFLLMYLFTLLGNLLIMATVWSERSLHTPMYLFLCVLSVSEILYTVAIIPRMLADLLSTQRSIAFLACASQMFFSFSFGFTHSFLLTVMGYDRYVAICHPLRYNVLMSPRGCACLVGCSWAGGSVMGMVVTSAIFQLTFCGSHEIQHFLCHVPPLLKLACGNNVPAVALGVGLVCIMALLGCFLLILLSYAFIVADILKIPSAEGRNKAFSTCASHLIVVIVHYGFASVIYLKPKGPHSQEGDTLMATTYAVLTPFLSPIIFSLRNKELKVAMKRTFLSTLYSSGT
Method in brief: as §1

Measured: odorant receptor agonist call;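 also: active if original authors judged signal statistically different from baseline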

CC(CO)CS (centres undefined)
inactive: all assays above
